The source of these data is ChEMBL document CHEMBL4825702, “5-Aminonaphthalene derivatives as selective nonnucleoside nuclear receptor binding SET domain-protein 2 (NSD2) inhibitors for the treatment of multiple myeloma” (Eur J Med Chem, 2021).

Molecules are shown by their SMILES. Activity calls are given as the source filed them. No cut-off for these calls is given here. Some results are limits rather than exact numbers.

In series [1] the test system is KMS-11. Put plainly: Induction of apoptosis in human KMS-11 cells incubated for 72 hrs by annexin-V/FITC and propidium iodide staining based flow cytometry analysis. The format is functional, cell-based. The settings on record: dose 5-10 µM. (In general: Flow cytometry measures light scatter and fluorescence of single cells or particles in a stream.)
Another series concerns MOLT-4. Put plainly: Antiproliferative activity against human MOLT-4 cells assessed as reduction in cell viability incubated for 6 days by CCK8 assay. For orientation: Tetrazolium assays rely on reduction of a dye to a coloured formazan, in cell work by metabolically active cells.
In series [2] the target is Histone-lysine N-methyltransferase EZH2 (Homo sapiens, UniProt Q15910). Put plainly: Inhibition of EZH2 (unknown origin) using SAM as substrate preincubated for 10 mins followed by substrate addition measured after 4 hrs by HTRF method. The essentials: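 HTRF assay: inhibitor plus enzyme preincubated 10 min at room temperature, then peptide/SAM mix added and incubated at room temperature. Antibody and SA-XL665 detection mix added for 1 h in subdued light. Emission read at 665 and 620 nm; IC50 from two separate experiments.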
Sequence of Histone-lysine N-methyltransferase EZH2 (Q15910 whole entry): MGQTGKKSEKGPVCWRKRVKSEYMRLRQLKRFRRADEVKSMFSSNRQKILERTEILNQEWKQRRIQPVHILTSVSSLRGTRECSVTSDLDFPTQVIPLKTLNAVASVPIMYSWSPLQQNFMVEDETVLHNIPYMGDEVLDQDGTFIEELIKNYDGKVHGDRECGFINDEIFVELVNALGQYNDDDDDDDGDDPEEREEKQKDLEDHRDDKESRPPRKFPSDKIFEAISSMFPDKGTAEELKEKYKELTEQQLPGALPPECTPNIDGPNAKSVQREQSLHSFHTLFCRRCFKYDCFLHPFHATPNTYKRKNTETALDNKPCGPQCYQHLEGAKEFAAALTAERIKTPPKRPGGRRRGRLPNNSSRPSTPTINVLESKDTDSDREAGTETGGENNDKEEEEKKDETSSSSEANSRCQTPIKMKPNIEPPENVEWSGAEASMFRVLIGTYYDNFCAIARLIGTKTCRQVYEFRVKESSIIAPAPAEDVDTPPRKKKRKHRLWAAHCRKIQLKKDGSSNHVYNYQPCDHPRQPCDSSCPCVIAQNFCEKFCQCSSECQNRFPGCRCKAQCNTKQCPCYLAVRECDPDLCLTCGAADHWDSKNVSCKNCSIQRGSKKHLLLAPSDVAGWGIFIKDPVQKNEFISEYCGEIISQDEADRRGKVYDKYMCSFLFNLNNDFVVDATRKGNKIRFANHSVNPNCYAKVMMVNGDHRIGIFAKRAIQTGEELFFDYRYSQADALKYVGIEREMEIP

In the next series the test system is KARPAS-422. Kind of series: Antiproliferative activity against human KARPAS-422 cells assessed as reduction in cell viability incubated for 6 days by CCK8 assay.
The next series has as its system OPM-2. Kind of series: Antiproliferative activity against human OPM-2 cells assessed as reduction in cell viability incubated for 6 days by CCK8 assay.
Series [3] is described as follows: Inhibition of PAK1 transcriptional activity in human KMS-11 cells assessed as reduction in H3K36 methylation at 10 uM measured after 72 hrs by chip q-PCR analysis.
Series [4] is described as follows: Cmax in CD-1 mouse at 2 mg/kg, ip measured up to 24 hrs by LC-MS/MS. The format is ADME, organism-based. On the set-up: route intraperitoneal, dose 2 mg/kg, time <=24. The note with it: in vivo. The method in brief: (§1)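 CD-1 mice given a single 2 mg/kg dose i.p. or i.v. (n = 3 per group). Blood sampled at 0, 0.083, 0.25, 0.5, 1, 2, 4, 6, 8 and 24 h and centrifuged for plasma, with internal standard added. Plasma deproteinized with methanol/acetonitrile (1:1), supernatant diluted with acetonitrile/water, and compound measured by LC/MS/MS.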

Series [5] is described as follows: AUC in CD-1 mouse at 2 mg/kg, ip measured up to 24 hrs by LC-MS/MS. On the set-up: route intraperitoneal, dose 2 mg/kg, time <=24. The note with it: in vivo. In kind it is ADME, organism-based. The essentials:
as §1

For series [6], the system named is KMS-11. Put plainly: cells. The note with it: Homo sapiens, KMS-11, 72 h, read-out: Activity.
Series [7] can be described thus: Half life in CD-1 mouse at 2 mg/kg, iv measured up to 24 hrs by LC-MS/MS. The format is ADME, organism-based. The note with it: in vivo. The essentials: as §1
A short description of series [8]: Clearance in CD-1 mouse at 2 mg/kg, iv measured up to 24 hrs by LC-MS/MS. The note with it: in vivo. The format is ADME, organism-based. The method in brief:
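CD-1 mice given a single 2 mg/kg i.v. dose (n = 3). Plasma collected at 0–24 h (0.083, 0.25, 0.5, 1, 2, 4, 6, 8, 24 h), deproteinized with methanol/acetonitrile 1:1 and analysed by LC/MS/MS. Clearance derived from the plasma concentration–time data.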

The target of series [9] is T1, Histone-lysine N-methyltransferase NSD2 (Homo sapiens, UniProt O96028).
T1 sequence (O96028 whole entry): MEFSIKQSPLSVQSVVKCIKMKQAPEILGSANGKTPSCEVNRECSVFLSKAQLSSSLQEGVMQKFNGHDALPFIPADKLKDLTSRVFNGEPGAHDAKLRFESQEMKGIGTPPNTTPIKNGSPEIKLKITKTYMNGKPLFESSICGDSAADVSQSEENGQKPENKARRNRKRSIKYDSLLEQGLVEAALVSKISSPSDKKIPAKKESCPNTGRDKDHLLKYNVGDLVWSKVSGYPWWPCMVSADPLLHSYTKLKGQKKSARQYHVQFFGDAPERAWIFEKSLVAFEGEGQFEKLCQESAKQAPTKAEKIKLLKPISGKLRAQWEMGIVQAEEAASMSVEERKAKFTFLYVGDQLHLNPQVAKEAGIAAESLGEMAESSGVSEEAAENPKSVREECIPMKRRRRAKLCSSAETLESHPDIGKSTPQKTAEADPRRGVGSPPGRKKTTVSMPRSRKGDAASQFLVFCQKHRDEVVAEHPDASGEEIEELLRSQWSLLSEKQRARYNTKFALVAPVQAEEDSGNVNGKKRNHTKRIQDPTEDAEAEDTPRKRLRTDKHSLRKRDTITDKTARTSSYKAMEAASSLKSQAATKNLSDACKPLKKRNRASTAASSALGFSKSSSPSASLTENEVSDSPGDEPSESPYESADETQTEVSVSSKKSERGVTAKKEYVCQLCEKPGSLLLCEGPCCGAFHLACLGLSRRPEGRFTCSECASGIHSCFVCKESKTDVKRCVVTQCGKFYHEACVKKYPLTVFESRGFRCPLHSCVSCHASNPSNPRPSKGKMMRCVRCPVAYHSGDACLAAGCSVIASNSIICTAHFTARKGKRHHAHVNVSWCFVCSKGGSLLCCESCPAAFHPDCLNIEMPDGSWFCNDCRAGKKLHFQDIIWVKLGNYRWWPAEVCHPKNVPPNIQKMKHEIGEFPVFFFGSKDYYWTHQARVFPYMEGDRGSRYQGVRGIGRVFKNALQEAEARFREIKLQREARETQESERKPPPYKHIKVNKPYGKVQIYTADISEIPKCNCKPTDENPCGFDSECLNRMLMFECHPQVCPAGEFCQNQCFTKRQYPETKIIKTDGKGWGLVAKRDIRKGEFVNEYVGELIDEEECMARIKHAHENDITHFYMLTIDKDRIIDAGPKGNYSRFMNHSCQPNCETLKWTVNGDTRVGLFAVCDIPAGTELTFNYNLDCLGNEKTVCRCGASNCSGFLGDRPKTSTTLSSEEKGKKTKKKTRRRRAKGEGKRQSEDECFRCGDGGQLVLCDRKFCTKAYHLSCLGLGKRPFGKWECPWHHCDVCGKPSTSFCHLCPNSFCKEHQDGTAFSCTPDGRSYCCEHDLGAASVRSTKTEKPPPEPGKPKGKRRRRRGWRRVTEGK
Put plainly: Inhibition of recombinant human N-terminal GST-tagged NSD2 CD (941 to 1240 residues) expressed in Escherichia coli using SAM as substrate in presence of nucleosomes by AlphaLISA method. (In general: Alpha assays give light when donor and acceptor beads are brought close together.)

The test system of a further series is RS4-11. Kind of series: Antitumor activity against human RS4-11 cells xenografted in SCID mouse assessed as tumor growth inhibition at 25 mg/kg, ip qd administered consecutively for 21 days relative to control. The settings on record: RS4-11, ip, 504 h, read-out: TGI.
In a further series the test system is MV4-11. Kind of series: cells. The note with it: Homo sapiens, MV4-11, 72 h, read-out: Activity.
Series [10] can be described thus: MRT in CD-1 mouse at 2 mg/kg, ip measured up to 24 hrs by LC-MS/MS. The note with it: in vivo. In kind it is ADME, organism-based. The essentials: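 CD-1 mice dosed at 2 mg/kg i.p. or i.v., n = 3 per group. Blood sampled at 0, 0.083, 0.25, 0.5, 1, 2, 4, 6, 8 and 24 h and spun for plasma. Internal standard added, deproteinized with methanol/acetonitrile (1:1), supernatant diluted and analysed by LC/MS/MS.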

Broadly, the IC50 is the concentration needed to halve the response being measured. In general, Cmax refers to the peak of the concentration-time curve. Broadly, the AUC is concentration integrated over time. A lower AUC goes with less exposure. In general, half-life refers to the time in which the quantity being followed falls by half. High values mean slow decline, low ones rapid decline. What is called clearance is the volume of plasma or blood freed of the substance per unit of time. By MRT is commonly meant a mean duration of stay, worked out from the concentration-time curve. In the case of `Cl.Nc1cccc2c(S(=O)(=O)NCc3ccccc3)cccc12`, in the series with KMS-11 [1], the Activity result was “Dose-Dependent Effect”. Also, the outcome in the series on MOLT-4, with KARPAS-422 and in the series on OPM-2 was Active. Moreover, the half-maximal inhibitory concentration (IC50) in [2] is over 20 µM; in series [9], 2.7 µM. Moreover, in series [3], the inhibition entry is “Active”. Besides, the highest concentration (Cmax) in series [4] was 433 ng/mL. For the same compound, the AUC at 24 h in series [5] was determined as 150 ng·h/mL. The viability at 10 µM with KMS-11 [6] turned out to be 50.4%. In [7], this compound had a half-life of 39.6 min. In series [8], this compound gave a clearance of 163 mL/min/kg. In addition, the inhibition in vivo at 25 mg/kg in the series on RS4-11 was 43.6%. Also, the viability at 5 µM in the series with MV4-11 stood at 94.4%. Further, the MRT in series [10] came out at 31.9 min.
